Measured values from ChEMBL document CHEMBL4152308, “Synthesis and biological evaluation of novel 2-oxo-1,2-dihydroquinoline-4-carboxamide derivatives for the treatment of esophageal squamous cell carcinoma” (Eur J Med Chem, 2018).
Activity calls are given as the source filed them. No cut-off for these calls is given here.

Tests used:
KYSE-410 [1] = experiment: Cell cycle arrest in human KYSE410 cells assessed as accumulation at G1 phase at 5 uM after 24 to 48 hrs by propidium iodide staining based flow cytometry (reference value: 65.4%); type: functional
KYSE-410 [2] = experiment: Cell cycle arrest in human KYSE410 cells assessed as accumulation at S phase at 1 uM after 24 to 48 hrs by propidium iodide staining based flow cytometry (reference value: 22.3%); type: functional
OVCAR-8 = experiment: Antiproliferative activity against human OVCAR8 cells after 72 hrs by MTT assay; type: functional, cell-based; details: OVCAR-8, 72 h
Method in brief: (§1)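 Cells grown as monolayers at 37 °C, 5% CO2, mycoplasma-checked, in exponential phase. Cells seeded in 96-well plates, 24 h attachment, then compound added for 72 h. MTT 0.3 mg/mL for 3 h at 37 °C, DMSO solubilization, absorbance at 570 nm. Inhibition = (1 − A/C) × 100%. IC50 from log(concentration) vs % inhibition plot; triplicate wells, SD from ≥3 independent experiments.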

KYSE-410 [3] = experiment: Inhibition of autophagy in human KYSE410 cells assessed as decrease in bafilomycin-induced LC3B level after 24 hrs by Western blot analysis; type: functional, cell-based
Method in brief: (§2)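 Cells treated 24 h at indicated concentrations, with bafilomycin for induced-LC3B readouts. Lysis in RIPA with protease inhibitors, BCA protein assay, samples heated 5 min at 100 °C. Equal protein run on 15% SDS-PAGE, transferred to PVDF. Anti-LC3B primary overnight at 4 °C, GAPDH as loading control, anti-rabbit secondary, TBST washes.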

KYSE-410 [4] = experiment: Antiproliferative activity against human KYSE410 cells after 72 hrs by MTT assay; type: functional, cell-based; details: KYSE-410, 72 h; method in brief: as §1
KYSE-410 [5] = experiment: Cell cycle arrest in human KYSE410 cells assessed as accumulation at S phase at 5 uM after 24 to 48 hrs by propidium iodide staining based flow cytometry (reference value: 22.3%); type: functional
KYSE-70 cell line [6] = experiment: Inhibition of colony formation in human KYSE-70 cells at >3 uM after 7 days by crystal violet staining based assay; type: functional, cell-based
Method in brief: (§3)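 Seeding at 250 cells/well in 96-well plates, attached 24 h, then serial compound dilutions added at 37 °C. Culture continued 7 days until colonies formed. Colonies washed, stained with 2% crystal violet for 1 h, then rinsed thoroughly with water.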

KYSE-410 [7] = experiment: Cell cycle arrest in human KYSE410 cells assessed as accumulation at G2 phase at 5 uM after 24 to 48 hrs by propidium iodide staining based flow cytometry (reference value: 12.2%); type: functional
KYSE-410 [8] = experiment: Inhibition of colony formation in human KYSE410 cells at >3 uM after 7 days by crystal violet staining based assay; type: functional, cell-based; method in brief: as §3
MIA PaCa-2 [9] = experiment: Antiproliferative activity against human MIAPaCa2 cells after 72 hrs by MTT assay; type: functional, cell-based; details: MIA PaCa-2, 72 h; method in brief: as §1
KYSE-410 [10] = experiment: Inhibition of autophagy in human KYSE410 cells assessed as decrease in bafilomycin-induced LC3B level at 10 uM treated at 1 hr post proteasome inhibitor MG132 treatment measured after 24 hrs by Western blot analysis; type: functional, cell-based
Method in brief: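 KYSE410 cells pretreated 1 h with 10 µM MG132 (proteasome inhibitor), then compound at 10 µM for 24 h. Lysis in RIPA with protease inhibitors, BCA quantification, equal protein on 15% SDS-PAGE, PVDF transfer. Anti-LC3B overnight at 4 °C, anti-rabbit secondary, GAPDH as loading reference.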

MIA PaCa-2 [11] = experiment: Inhibition of autophagy in human MIAPaCa2 cells assessed as decrease in bafilomycin-induced LC3B level at 1 to 10 uM after 24 hrs by Western blot analysis; type: functional, cell-based; method in brief: as §2
SK-OV-3 = experiment: Antiproliferative activity against human SKOV3 cells after 72 hrs by MTT assay; type: functional, cell-based; details: SK-OV-3, 72 h; method in brief: as §1
KYSE-410 [12] = experiment: Cell cycle arrest in human KYSE410 cells assessed as accumulation at G1 phase at 1 uM after 24 to 48 hrs by propidium iodide staining based flow cytometry (reference value: 65.4%); type: functional
KYSE-410 [13] = experiment: Inhibition of autophagy in human KYSE410 cells assessed as decrease in bafilomycin-induced LC3B level at 1 to 10 uM after 24 hrs by Western blot analysis; type: functional, cell-based; method in brief: as §2
KYSE-70 cell line [14] = experiment: Antiproliferative activity against human KYSE-70 cells after 72 hrs by MTT assay; type: functional, cell-based; details: KYSE-70, 72 h; method in brief: as §1
KYSE-410 [15] = experiment: Cell cycle arrest in human KYSE410 cells assessed as accumulation at G2 phase at 1 uM after 24 to 48 hrs by propidium iodide staining based flow cytometry (reference value: 12.2%); type: functional

- IC50 (OVCAR-8): 12.1 µM
- IC50 (MIA PaCa-2 [9]): 7.8 µM
- IC50 (SK-OV-3): 10.8 µM
Compound: O=C(Nc1cc(F)cc(F)c1)c1cc(=O)[nH]c2cc(Br)ccc12
- Activity (KYSE-410 [1]): 57.2%
- Activity (KYSE-410 [2]): 21.2%
- inhibition (KYSE-410 [3]): Dose-dependent effect
- IC50 (KYSE-410 [4]): 11.2 µM
- Activity (KYSE-410 [5]): 23%
- inhibition (KYSE-70 cell line [6]): Active
- Activity (KYSE-410 [7]): 19.8%
- inhibition (KYSE-410 [8]): Active
- inhibition (KYSE-410 [10]): inactive
- inhibition (MIA PaCa-2 [11]): Active
- Activity (KYSE-410 [12]): 64.2%
- inhibition (KYSE-410 [13]): Active
- IC50 (KYSE-70 cell line [14]): 10.7 µM
- Activity (KYSE-410 [15]): 14.6%
